ChEMBL document CHEMBL1126919, “Analyses of ligand binding in five endothiapepsin crystal complexes and their use in the design and evaluation of novel renin inhibitors” (J Med Chem, 1993)

Columns and labels:
[1] = Binding affinity of compound against endothiapepsin
Method in brief: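 Reactions at 37 °C in 0.1 M sodium formate pH 3.5 with 4% DMSO (inhibitor stocks in DMSO). Enzyme preincubated 3 min at 37 °C. Initial rates taken at six substrate levels (0.8Km–10Km), then at ≥3 substrate levels after preincubation with ≥2 inhibitor concentrations. Ki fitted by Marquardt analysis to competitive-inhibition equation.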

Renin (Homo sapiens) [2] = target: T1, Renin (Homo sapiens) (UniProt P00797); experiment: Percent inhibition of compound against renin monkey plasma at 10e-6 M; type: cell-free; details: Cercopithecidae, target entry is the homologue from another species
T1 sequence (whole entry): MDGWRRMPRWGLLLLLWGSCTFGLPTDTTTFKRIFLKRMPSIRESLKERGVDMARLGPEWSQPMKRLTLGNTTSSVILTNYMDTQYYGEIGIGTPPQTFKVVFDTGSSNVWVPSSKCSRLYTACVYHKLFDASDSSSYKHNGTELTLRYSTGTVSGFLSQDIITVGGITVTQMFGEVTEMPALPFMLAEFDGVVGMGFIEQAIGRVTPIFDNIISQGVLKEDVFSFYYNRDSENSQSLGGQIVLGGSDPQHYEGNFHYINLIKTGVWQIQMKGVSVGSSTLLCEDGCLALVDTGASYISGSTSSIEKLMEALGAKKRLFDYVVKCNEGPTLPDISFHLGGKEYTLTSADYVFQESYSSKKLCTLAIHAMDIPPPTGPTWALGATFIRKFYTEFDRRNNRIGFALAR
Method in brief: (§1)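 Renin activity in monkey plasma, with inhibition measured as angiotensin I generated, quantified by radioimmunoassay following Haber's method.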

Renin = target: T2, Renin (Homo sapiens, UniProt P00797); experiment: Inhibitory concentration of compound against renin human plasma; type: cell-free
T2 sequence (P00797 whole entry): T1 sequence (whole entry)

Renin (Homo sapiens) [3] = target: T1, Renin (Homo sapiens); experiment: Percent inhibition of compound against renin monkey plasma at 10 e-6 M; details: Cercopithecidae, target entry is the homologue from another species
Renin (Homo sapiens) [4] = target: T1, Renin (Homo sapiens); experiment: Percent inhibition of compound against renin human plasma at 10 e-6 M; type: cell-free
Renin (Homo sapiens) [5] = target: T1, Renin (Homo sapiens); experiment: Percent inhibition of compound against renin monkey plasma at 10E-6 M; type: cell-free; details: Cercopithecidae, target entry is the homologue from another species; method in brief: as §1

Ki [1] | IC50 (Renin) | SMILES | further results
6.5 nM | – | CCSC(NC(=O)[C@H](Cc1ccccc1)NS(=O)(=O)N1CCOCC1)C(=O)N[C@@H](CC1CCCCC1)[C@@H](O)[C@@H](O)CC(C)C (stereo partly specified) | –
– | – | CC(C)CC(O)C(O)C(CC1CCCCC1)NC(=O)c1cc(NC(=O)CSc2ccccc2)ccc1CO (stereo unspecified) | inhibition (Renin (Homo sapiens) [2]): 4.4%
– | 25 nM | CCC(C)CNC(=O)CC(O)C(CC(C)C)NC(=O)C(CCCC/N=C(/S)NC)NC(=O)C(Cc1ccccc1)NS(=O)(=O)N(C)C (stereo unspecified) | –
16000 nM | 22 nM | CC(C)CC(NC(=O)CC(O)C(CC1CCCCC1)NC(=O)CCC(O)C(Cc1ccccc1)NC(=O)OC(C)(C)C)C(=O)NCc1cccc(CN)c1 (stereo unspecified) | –
240 nM | 170 nM | CCC(C)CNC(=O)C(CC(C)C)CC(O)C(CC1CCCCC1)NC(=O)C(Cc1c[nH]cn1)NC(=O)C(Cc1cccc2ccccc12)Cc1cccc2ccccc12 (stereo unspecified) | –
– | – | COC(=O)C(C)(NC(=O)C(Cc1ccccc1)NS(=O)(=O)N1CCOCC1)C(=O)NC(CC1CCCCC1)C(O)C(O)CC(C)C (stereo unspecified) | inhibition (Renin (Homo sapiens) [3]): 4.4%
110 nM | – | CCC(C)CNC(=O)CP(=O)(O)C(CC(C)C)NC(=O)C(Cc1c[nH]cn1)NC(=O)C(Cc1ccccc1)NC(=O)OC(C)(C)C (stereo unspecified) | inhibition (Renin (Homo sapiens) [4]): 3.3%
– | – | CC(C)CC(O)C(O)C(CC1CCCCC1)NC(=O)c1cccc(NC(=O)CSc2ccccc2)c1 (stereo unspecified) | inhibition (Renin (Homo sapiens) [5]): 12.6%
